Reference: ChEMBL document CHEMBL4261561, “Thiosemicarbazone-based selective proliferation inactivators inhibit gastric cancer cell growth, invasion, and migration” (Medchemcomm, 2017)
Values belong to the compound of their own block, whether it stands above or below them. Active and inactive are the calls of the source. The rule behind the calls is not given here.

What was measured:
[1] = tested on: MGC-803; assay: Cell cycle arrest in human MGC803 cells assessed as accumulation at G2 phase at 0.25 uM after 48 hrs by propidium iodide staining-based flow cytometric method (reference value: 10.60%); format: functional
[2] = tested on: MGC-803; assay: Induction of apoptosis in human MGC803 cells assessed as late apoptotic cells at 0.25 uM after 48 hrs by Annexin-V/propidium iodide staining based flow cytometric analysis (reference value: 0.3%); format: functional
[3] = tested on: MGC-803; assay: Anti-invasive activity against human MGC803 cells after 48 hrs by Hoechst 33258 staining based matrigel coated transwell assay; format: functional, cell-based
Summary of the method: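 This was an invasion variant of the transwell assay, with the upper chamber precoated with Matrigel. MGC-803 cells in 1% FBS medium with varied compound concentrations were placed above 20% FBS medium. After 48 h, cells were methanol-fixed, stained with 20 µg/mL Hoechst-33258 for 30 min in the dark, and imaged.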

[4] = tested on: MGC-803; assay: Potency index, ratio of 3-AP IC50 to test compound IC50 for human MGC803 cells after 72 hrs by MTT assay; format: functional
[5] = tested on: MGC-803; assay: Induction of apoptosis in human MGC803 cells assessed as necrotic cells at 0.25 uM after 48 hrs by Annexin-V/propidium iodide staining based flow cytometric analysis (reference value: 0.1%); format: functional
[6] = tested on: MGC-803; assay: Antimigratory activity against human MGC803 cells after 48 hrs by wound healing assay; format: functional, cell-based
Summary of the method: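 Confluent monolayers were scratched with a sterile pipette tip and PBS-washed. Cells were then cultured in medium containing only 1% FBS with varied compound concentrations for 48 h. Wounds were photographed under an inverted microscope at 0 h and 48 h.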

[7] = tested on: MGC-803; assay: Cell cycle arrest in human MGC803 cells assessed as accumulation at S phase at 0.5 uM after 48 hrs by propidium iodide staining-based flow cytometric method (reference value: 28.84%); format: functional
[8] = tested on: MGC-803; assay: Induction of apoptosis in human MGC803 cells assessed as viable cells at 0.25 uM after 48 hrs by Annexin-V/propidium iodide staining based flow cytometric analysis (reference value: 96.1%); format: functional; conditions: MGC-803, 48 h, read-out: Activity
[9] = tested on: MGC-803; assay: Cell cycle arrest in human MGC803 cells assessed as accumulation at G1 phase at 0.5 uM after 48 hrs by propidium iodide staining-based flow cytometric method (reference value: 60.55%); format: functional
[10] = tested on: MGC-803; assay: Antiproliferative activity against human MGC803 cells after 24 hrs by MTT assay; format: functional, cell-based; conditions: MGC-803, 24 h
[11] = tested on: MGC-803; assay: Induction of apoptosis in human MGC803 cells assessed as chromatin shrinkage up to 0.5 uM after 48 hrs by Hoechst 33258 staining based fluorescence microscopic method; format: functional, cell-based
Summary of the method: (§1)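 About 2×10^5 MGC-803 cells per well were treated after attachment with increasing compound concentrations for 48 h. They were fixed and stained with 20 µg/mL Hoechst-33258 for 30 min in the dark, then PBS-washed three times and viewed by fluorescence microscopy under UV excitation. Apoptotic cells were scored by nuclear condensation and fragmentation.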

[12] = tested on: MGC-803; assay: Induction of apoptosis in human MGC803 cells assessed as down regulation of Bcl-2 expression after 48 hrs by Western blot analysis; format: functional, cell-based
Summary of the method: (§2)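 Treated MGC-803 cells were lysed on ice for 30 min in NP-40/SDS/deoxycholate/PMSF buffer. Equal protein was separated by SDS-PAGE and transferred to 0.22 µm nitrocellulose. Membranes were blocked 2 h in 5% nonfat milk/PBS, probed with primary antibody at 4°C overnight, then incubated with secondary antibody for 2 h.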

[13] = tested on: MGC-803; assay: Induction of apoptosis in human MGC803 cells assessed as early apoptotic cells at 0.1 uM after 48 hrs by Annexin-V/propidium iodide staining based flow cytometric analysis (reference value: 3.4%); format: functional
[14] = tested on: MGC-803; assay: Induction of apoptosis in human MGC803 cells assessed as cell rounding up to 0.5 uM after 48 hrs by Hoechst 33258 staining based fluorescence microscopic method; format: functional; summary of the method: as §1
[15] = tested on: MGC-803; assay: Induction of apoptosis in human MGC803 cells assessed as formation of apoptotic bodies up to 0.5 uM after 48 hrs by Hoechst 33258 staining based fluorescence microscopic method; format: functional, cell-based; summary of the method: as §1
[16] = tested on: MGC-803; assay: Cell cycle arrest in human MGC803 cells assessed as accumulation at G2 phase at 0.5 uM after 48 hrs by propidium iodide staining-based flow cytometric method (reference value: 10.60%); format: functional
[17] = tested on: MGC-803; assay: Induction of apoptosis in human MGC803 cells assessed as viable cells at 0.1 uM after 48 hrs by Annexin-V/propidium iodide staining based flow cytometric analysis (reference value: 96.1%); format: functional; conditions: MGC-803, 48 h, read-out: Activity
[18] = tested on: GES1; assay: Cytotoxicity against human GES-1 cells after 72 hrs by MTT assay; format: cell-based; conditions: GES1, 72 h
Summary of the method: (§3)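 Exponentially growing cells were seeded at about 3×10^3 per well and left 24 h, then given fresh medium with a range of compound concentrations for 72 h. MTT solution (5 mg/mL) was added for another 4 h. Medium was removed, formazan was dissolved in DMSO, and absorbance was read at 570 nm. IC50 was derived statistically.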

[19] = tested on: MGC-803; assay: Induction of apoptosis in human MGC803 cells assessed as early apoptotic cells at 0.25 uM after 48 hrs by Annexin-V/propidium iodide staining based flow cytometric analysis (reference value: 3.4%); format: functional
[20] = tested on: MGC-803; assay: Induction of apoptosis in human MGC803 cells assessed as viable cells at 0.5 uM after 48 hrs by Annexin-V/propidium iodide staining based flow cytometric analysis (reference value: 96.1%); format: functional; conditions: MGC-803, 48 h, read-out: Activity
[21] = tested on: MGC-803; assay: Induction of apoptosis in human MGC803 cells assessed as late apoptotic cells at 0.5 uM after 48 hrs by Annexin-V/propidium iodide staining based flow cytometric analysis (reference value: 0.3%); format: functional
[22] = tested on: MGC-803; assay: Induction of apoptosis in human MGC803 cells assessed as late apoptotic cells at 0.1 uM after 48 hrs by Annexin-V/propidium iodide staining based flow cytometric analysis (reference value: 0.3%); format: functional
[23] = tested on: MGC-803; assay: Cell cycle arrest in human MGC803 cells assessed as accumulation at G2 phase at 0.1 uM after 48 hrs by propidium iodide staining-based flow cytometric method (reference value: 10.60%); format: functional
[24] = tested on: MGC-803; assay: Induction of apoptosis in human MGC803 cells assessed as necrotic cells at 0.1 uM after 48 hrs by Annexin-V/propidium iodide staining based flow cytometric analysis (reference value: 0.1%); format: functional
[25] = tested on: SMMC-7721; assay: Antiproliferative activity against human SMMC7721 cells after 72 hrs by MTT assay; format: functional, cell-based; conditions: SMMC-7721, 72 h; summary of the method: as §3
[26] = tested on: MGC-803; assay: Cell cycle arrest in human MGC803 cells assessed as accumulation at S phase at 0.25 uM after 48 hrs by propidium iodide staining-based flow cytometric method (reference value: 28.84%); format: functional
[27] = tested on: MGC-803; assay: Cell cycle arrest in human MGC803 cells assessed as accumulation at S phase at 0.1 uM after 48 hrs by propidium iodide staining-based flow cytometric method (reference value: 28.84%); format: functional
[28] = tested on: MGC-803; assay: Induction of apoptosis in human MGC803 cells assessed as up-regulation of Bax expression after 48 hrs by Western blot analysis; format: functional, cell-based; summary of the method: as §2
[29] = tested on: MGC-803; assay: Cell cycle arrest in human MGC803 cells assessed as accumulation at S phase after 48 hrs by propidium iodide staining-based flow cytometric method; format: functional
[30] = tested on: MGC-803; assay: Induction of apoptosis in human MGC803 cells assessed as early apoptotic cells at 0.5 uM after 48 hrs by Annexin-V/propidium iodide staining based flow cytometric analysis (reference value: 3.4%); format: functional
[31] = tested on: MGC-803; assay: Induction of apoptosis in human MGC803 cells after 48 hrs by Annexin-V/propidium iodide staining based flow cytometric analysis; format: functional, cell-based
[32] = tested on: MGC-803; assay: Up-regulation of E-cadherin protein expression in human MGC803 cells up to 0.5 uM after 48 hrs by Western blot analysis; format: functional, cell-based; summary of the method: as §2
[33] = tested on: MGC-803; assay: Cell cycle arrest in human MGC803 cells assessed as accumulation at G1 phase at 0.1 uM after 48 hrs by propidium iodide staining-based flow cytometric method (reference value: 60.55%); format: functional
[34] = tested on: MGC-803; assay: Antiproliferative activity against human MGC803 cells after 48 hrs by MTT assay; format: functional, cell-based; conditions: MGC-803, 48 h
[35] = tested on: MGC-803; assay: Induction of apoptosis in human MGC803 cells assessed as necrotic cells at 0.5 uM after 48 hrs by Annexin-V/propidium iodide staining based flow cytometric analysis (reference value: 0.1%); format: functional
[36] = tested on: MGC-803; assay: Down regulation of N-cadherin protein expression in human MGC803 cells up to 0.5 uM after 48 hrs by Western blot analysis; format: functional, cell-based; summary of the method: as §2
[37] = tested on: MCF7; assay: Antiproliferative activity against human MCF7 cells after 72 hrs by MTT assay; format: functional, cell-based; conditions: MCF7, 72 h; summary of the method: as §3
[38] = tested on: MGC-803; assay: Anticlonogenic activity against human MGC803 cells at 0.1 to 0.5 uM after 7 to 14 days by crystal violet staining based assay; format: functional, cell-based
Summary of the method: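 MGC-803 cells were seeded at about 1×10^3 per well and left 24 h, then grown 14 days in fresh medium with varied compound concentrations. Cells were PBS-washed, fixed in 4% paraformaldehyde for 30 min, and stained with 1% crystal violet for 30 min at 37°C before colonies were washed clear.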

[39] = tested on: MGC-803; assay: Antimigratory activity against human MGC803 cells after 48 hrs by Hoechst 33258 staining based transwell assay; format: functional, cell-based
Summary of the method: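 This was a transwell migration set-up. MGC-803 cells in medium with 1% FBS and varied compound concentrations went into the upper chamber, with 20% FBS medium below. After 48 h, chambers were PBS-washed and migrated cells were methanol-fixed. They were stained with 20 µg/mL Hoechst-33258 for 30 min in the dark and imaged on a high-content system.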

[40] = tested on: MGC-803; assay: Antiproliferative activity against human MGC803 cells after 72 hrs by MTT assay; format: functional, cell-based; conditions: MGC-803, 72 h; summary of the method: as §3
[41] = tested on: MGC-803; assay: Cell cycle arrest in human MGC803 cells assessed as accumulation at G1 phase at 0.25 uM after 48 hrs by propidium iodide staining-based flow cytometric method (reference value: 60.55%); format: functional

IC50 [10]: > 64 µM
IC50 [25]: 19.2 µM
IC50 [34]: 9.22 µM
IC50 [37]: 9.99 µM
IC50 [40]: 0.93 µM
SMILES: C/C(=N\NC(=S)Nc1ccccc1)c1cc(Cl)ccc1O
Activity [1]: 0%
Activity [2]: 1.3%
Activity [3]: Dose-dependent effect
Ratio IC50 [4]: 10
Activity [5]: 0.2%
Activity [6]: Dose-dependent effect
Activity [7]: 51.85%
viability at 0.25 µM [8]: 83.5%
Activity [9]: 48.15%
Activity [11]: Active
Activity [12]: Dose-dependent effect
Activity [13]: 10.5%
Activity [14]: Active
Activity [15]: Active
Activity [16]: 0%
viability at 0.1 µM [17]: 89%
IC50 [18]: 27.9 µM
Activity [19]: 15.1%
viability at 0.5 µM [20]: 67.4%
Activity [21]: 2.3%
Activity [22]: 0.4%
Activity [23]: 9.73%
Activity [24]: 0.1%
Activity [26]: 46.07%
Activity [27]: 32.82%
Activity [28]: Dose-dependent effect
Activity [29]: Dose-dependent effect
Activity [30]: 30%
Activity [31]: Dose-dependent effect
Activity [32]: Active
Activity [33]: 57.45%
Activity [35]: 0.3%
Activity [36]: Active
Activity [38]: Active
Activity [39]: Dose-dependent effect
Activity [41]: 53.93%

IC50 [25]: > 64 µM
IC50 [37]: > 64 µM
IC50 [40]: > 64 µM
SMILES: COc1cc(/C=N/NC(=S)N2CCOCC2)cc(OC)c1OC

IC50 [25]: 44.9 µM
IC50 [37]: > 64 µM
IC50 [40]: > 64 µM
SMILES: Oc1ccc2ccccc2c1/C=N/NC(=S)N1CCOCC1

IC50 [25]: 34.1 µM
IC50 [37]: 12.4 µM
IC50 [40]: 2.42 µM
SMILES: Oc1ccccc1/C=N/NC(=S)Nc1ccccc1
